PP1 counter: counter-screen for PP5 inhibitors: inhibitors of human PP1-alpha | P62136 | purified PP1alpha, OMFP fluorescence | inhibition, % at 6.7 µM | 0.9% of 320,000 active;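 active means inhibition above the mean inhibition of all tested compounds plus 3 SD, computed separately for each screening campaign, cut at about 15% in these data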
Target sequence (P62136 whole entry, looked up): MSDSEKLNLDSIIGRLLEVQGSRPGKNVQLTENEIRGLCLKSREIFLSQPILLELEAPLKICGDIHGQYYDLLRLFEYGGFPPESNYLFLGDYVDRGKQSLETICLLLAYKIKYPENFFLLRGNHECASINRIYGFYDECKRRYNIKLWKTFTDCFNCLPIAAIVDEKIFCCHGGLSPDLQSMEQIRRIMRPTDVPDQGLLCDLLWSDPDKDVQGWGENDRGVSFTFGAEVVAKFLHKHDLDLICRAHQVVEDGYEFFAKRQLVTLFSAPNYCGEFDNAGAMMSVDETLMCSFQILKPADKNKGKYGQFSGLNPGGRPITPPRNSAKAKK
PP5 inh: blocks human protein phosphatase 5 activity; purified PP5c, OMFP substrate fluorescence; inhibition, % at 6.7 µM; 0.18% of 320,000 active; AID 1987;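 active means inhibition above the campaign's mean inhibition across all tested compounds plus 3 SD, cut at about 9.5% in these data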;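 further: 0% = DMSO only and 100% = 100 µM cantharidin control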
STEP block: inhibitors of human striatal-enriched phosphatase STEP. P54829. recombinant STEP, OMFP fluorogenic substrate, fluorescence. inhibition, % at 20 µM. 0.25% of 360,000 active. AID 588621;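 active means inhibition at 20 µM, scaled per plate between control wells, above about 37%, limit read from the data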;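 further: 0% = DMSO with enzyme and substrate and 100% = substrate only without enzyme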
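System: STEP (striatal-enriched tyrosine phosphatase) enzyme, cell-free; medium: Bis-Tris pH 6.0 buffer with DTT, detergent; dosing: 20 µM, 1% DMSO; times: reaction 20 min, ambient temperature; detection: fluorescence, 480/540 nm; read-out basis: normalized % inhibition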
Scp1 inh: Scp-1 (human) phosphatase inhibition. Q9GZU7. Recombinant Scp1, phosphopeptide, malachite green phosphate absorbance. inhibition, % at 20 µM. 0.88% of 340,000 active. AID 493091;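 active means inhibition above about 50% at 20 µM, limit read from the data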;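 further: plate controls were DMSO wells with enzyme for no effect and wells lacking enzyme for full effect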
Target sequence (Q9GZU7 76-261 limits assumed): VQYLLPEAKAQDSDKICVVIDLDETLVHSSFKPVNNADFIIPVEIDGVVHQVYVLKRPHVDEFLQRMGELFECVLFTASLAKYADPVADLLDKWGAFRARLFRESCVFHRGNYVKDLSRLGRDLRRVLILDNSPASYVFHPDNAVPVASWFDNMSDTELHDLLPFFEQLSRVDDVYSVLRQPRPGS
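assay system = SCP-1 phosphatase catalytic domain, residues 76-261 | buffer or medium = 50 mM Tris acetate pH 5.5, 0.005% Tween-20, 10 mM MgCl2 | incubation = enzyme reaction 45 min at room temperature, colour 5 min, stabilisation 30 min | signal = Phosphate-binding colour reagent, absorbance read at 630 nm | measure = % inhibition at 20 µM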
LMPTP inh: LMPTP (human) inhibition; recombinant LMPTP-A, OMFP fluorogenic substrate, fluorescence intensity; inhibition, % at 20 µM; 0.22% of 360,000 active;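 active means compounds that cut the enzyme signal by at least half of the control window in the single-dose screen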;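 further: plate controls were DMSO wells with enzyme plus substrate for no effect and substrate without enzyme for full effect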
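Test system: LMPTP-A phosphatase enzyme; input: 0.625 nM LMPTP-A final; reagent: OMFP substrate, 400 µM final; compound dosing: 20 µM single dose, 3% DMSO; incubation: 50 min dark incubation at room temperature; measured by: endpoint fluorescence intensity from OMFP dephosphorylation; measure: % inhibition relative to no-enzyme and uninhibited control wells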
PP1 inh confirm: confirmation of human PP1 phosphatase inhibitors; purified PP1alpha, OMFP substrate fluorescence; AID 2358; inhibition, % at 6.7 µM; 52% of 1,900 active; shares compounds with PP1 counter;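 active means mean PP1 inhibition above a set limit taken from the earlier primary screen, cut at about 15% in these data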
PP5 inh counter: inhibits human PP5 phosphatase in PP1 counter-screen; purified PP5c, OMFP fluorescence; shares compounds with PP1 counter; inhibition, % at 6.7 µM; 4% of 1,900 active; AID 2360;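 active means mean PP5 inhibition over triplicate wells above about 9.5% taken from the earlier PP1 screen, limit read from the data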
Starred values were filed as active, the others as inactive; . = no result shown; ! = not confirmed by another sample. Shown are actives, neighbours in structure and some others; about 1.9% of the full set was active somewhere.

SMILES	PP1 counter	PP5 inh	STEP block	Scp1 inh	LMPTP inh	PP1 inh confirm	PP5 inh counter
Cc1cccc(NC(=O)Nc2c(C)[nH]c(=O)[nH]c2=O)c1C	-2	2	-2	-13	0	.	.
c1ccc(-c2n[nH]c(-c3ccccn3)n2)nc1	27*	2	2	-11	-2	23*	-6
COc1ccc(C(=O)CSc2nnc(CNc3ccc(C)cc3C)n2Cc2ccco2)cc1	23*	9	-1	8	5	8	1
Cc1ccccc1/C=N/n1c(-c2cc(-c3ccccc3)n[nH]2)n[nH]c1=S	-1	1	1	-13	0	.	.
O=C(Nc1nnc(-c2cccs2)o1)c1cccc(Oc2ccccc2)c1	29*	-1	1	-15	3	29*	-2
COc1ccc(CNC(=O)Cc2cn(C)c3ccccc23)c(OC)c1	-2	0	15	-12	0	.	.
O=C(O)C(c1ccccc1)N1C(=O)/C(=C\c2ccc(-c3ccccc3Cl)o2)SC1=S (stereo not drawn)	27*	0	45*	35	77*	36*	3
Cc1ccc(C(=O)O)cc1NC(=S)NC(=O)Cc1ccccc1	1	1	-1	1	1	.	.
O=c1cc(-c2ccccc2Cl)oc2c(NS(=O)(=O)c3ccccc3C(F)(F)F)ccc(O)c12	10	3	2	-8	3	.	.
Cc1ccccc1OCCC(=O)OCC(=O)NC(=O)c1ccccc1	22*	2	1	-4	0	-1	-5
COc1cc(NC(=O)C2C3CCC(O3)C2C(=O)O)cc(OC)c1 (stereo not drawn)	76*	80*	0	-2	-2	21*	30*
CCOC(=O)C1c2cccc(O)c2CCN1C(C)=O (stereo not drawn)	.	.	5	.	10	.	.
CCOC(=O)C1(Cc2cccc(OC)c2)CCCN(C(=O)CCN2CCCO2)C1 (stereo not drawn)	0	-1	-2	2	-1	.	.
CCCNC(=O)C1CCC(CNS(=O)(=O)c2cccc3nsnc23)CC1 (stereo not drawn)	-5	-1	-1	-6	-2	.	.
CCc1nnc(NC(=O)c2ccc(Cl)c(S(=O)(=O)N3CCc4ccccc43)c2)s1	14	-1	0	7	3	.	.
O=C(c1ccc(Br)o1)N1CCCc2ccccc21	-1	4	2	-5	2	.	.
O=C(O)c1cc(-c2ccc(N3CCOCC3)cc2)nn1-c1ccc(F)cc1	42*	2	-1	-1	-1	31*	-4
O=C(CCc1nnc2ccc(N3CCCC3)nn12)Nc1ccc(F)c(F)c1	-2	0	-3	0	-1	.	.
Cc1cc(C)n(-c2nc(Nc3ccccc3C(F)(F)F)nc(-n3nc(C)cc3C)n2)n1	30*	5	5	5	4	17*	2
COc1ccc(NC(=O)CN(C)C(=O)c2c(C)nn(-c3ccccc3)c2Cl)cc1	20*	-2	0	-11	0	-3	0
S=c1[nH]nc(COc2ccccc2)n1/N=C/c1cccc(Br)c1	33*	-1	5	-5	1	0	-7
O=c1cc2oc3cc(O)c(O)cc3c(-c3ccccc3[N+](=O)[O-])c-2cc1O	26*	9	22	5	90*	14	2
COc1cc(/C=N/NC(=O)c2ccncc2)ccc1OCC(=O)Nc1cccc([N+](=O)[O-])c1	0	6	1	-6	3	.	.
CCN(CC)CCCNc1nc(-c2ccccc2)nc2ccccc12	-3	4	2	-9	50	.	.
Cc1nc2c(ncn2-c2ccccc2)c(=O)n1NC(=O)CN1CCN(C)CC1	-6	0	2	-8	-1	.	.
SMILES	PP1 counter	PP5 inh	STEP block	Scp1 inh	LMPTP inh	PP1 inh confirm	PP5 inh counter
COc1ccc(C=Nc2ccc3[nH]ncc3c2)c(O)c1	-2	1	3	-4	-2	.	.
CCOC(=O)N1C=CC=C[C@@H]2[C@@H](N3C(=O)c4ccccc4C3=O)C(=O)N21	1	1	0	-5	-1	.	.
Cc1c(Cl)cccc1NS(=O)(=O)c1ccc2c(c1)C1C=CCC1C(c1ccc(C(=O)O)cc1)N2 (stereo not drawn)	25*	1	2	26	26	18*	1
O=C(COC(=O)/C=C/c1ccccc1)Nc1nnc(-c2ccccc2)o1	24*	0	1	-9	0	30*	-4
COc1ccc(NC(=O)C2(c3ccc(NC(=O)c4ccc(OC(C)=O)cc4)cc3)CCCC2)cc1	18*	0	0	-4	-1	24*	-7
COCCN(C(=O)COC(=O)Cc1ccc(Cl)cc1Cl)c1c(N)n(Cc2ccccc2)c(=O)[nH]c1=O	81*	-1	0	-8	-2	-1	-1
C#CCOCCOCCOCCNc1nc(N2CCN(C(=O)CCCCCCCCCCNC(=O)[C@H]([C@@H](C)CC)n3cc(CCCCN=C(N)N)nn3)CC2)nc(N2CCN(C(=O)CCCCCCCCCCNC(=O)[C@H](CO)n3cc(CCCCCN)nn3)CC2)n1	73*	12*	14	35	6	45*	2
O=C(c1cnn(-c2nc3ccccc3s2)c1)c1ccccc1O	1	4	2	-13	5	.	.
O=C(COc1cccnc1[N+](=O)[O-])Nc1c(Cl)cccc1Cl	.	.	3	-12	0	.	.
Cc1nn(CC(=O)N2CCN(C)CC2)c(=O)c2ccccc12	-1	0	-6	-14	-1	.	.
C(=N\Nc1nc2ccccc2[nH]1)/c1cccc2cccnc12	18*	0	10	-11	12	11	-3
O=C(Nc1nnc(-c2ccccn2)o1)c1cccc(Cl)c1	25*	-2	5	-5	-1	5	-3
CC1(C)CCN2CCC(C)(C)c3c(O)ccc1c32	18*	0	-17	5	-3	-1	7
Cc1c(CCOC(=O)c2ccc([N+](=O)[O-])cc2)sc[n+]1CC(=O)c1ccccc1	1	-1	2	-2	9	.	.
Cc1ccc(-n2ncc3c(=O)n(CC#N)cnc32)cc1C	-11	0	1	4	-2	.	.
FC(F)(F)c1nc2ccccc2n2c(-c3c(Cl)cccc3Cl)nnc12	13	-2	-2	-7	0	.	.
CCOC(=O)Cn1c(COc2ccccc2OC)[n+](C)c2ccccc21	-8	1	-3	-7	0	.	.
Cc1cccc(NC(=O)c2cc(S(=O)(=O)N3CCc4ccccc43)cn2C)c1	-1	5	2	-1	-1	.	.
CCOC(=O)c1cc(-c2ccccc2)nc2c1c(C)nn2-c1ccccn1	31*	1	6	5	5	32*	-3
CCc1ccc(S(=O)(=O)/N=C2\C=C(Nc3ccc(C(=O)O)cc3)C(=O)c3ccccc32)cc1	15*	11*	1	-12	3	16*	44*

Screens deposited in PubChem by several laboratories.
